Experimental data gathered from unrelated publications.
Lines come from different studies, so protocols differ.
PFF0160c: Dihydroorotate dehydrogenase (quinone), mitochondrial (PFF0160c, Plasmodium falciparum, UniProt Q08210)
PROC: Vitamin K-dependent protein C (PROC, Homo sapiens, UniProt P04070)
PFF0160c E182D: Dihydroorotate dehydrogenase (quinone), mitochondrial (PFF0160c, Plasmodium falciparum, UniProt Q08210, E182D)

Cc1nc(NC2CCc3ccc(Br)cc3C2)c2c(C)noc2n1 (stereo not shown)
IC50 (PFF0160c; enzyme activity; inhibitor; absorbance): 22 nM

O=S(=O)(O)c1nc2ccccc2[nH]1
IC50 (racE (Bacillus subtilis, UniProt P94556, N75A); enzyme activity; inhibitor; absorbance): 890000 nM

CCOC(=O)c1[nH]cc(Cc2cccc3ncoc23)c1C
IC50 (PFF0160c; enzyme activity; inhibitor; absorbance): 100 nM

CC[C@H]1NC(=O)[C@@H]2CSC(=N2)[C@H](Cc2ccccc2)N(C)C(=O)[C@@H]2CCCN2C(=O)[C@H](C(C)C)N(C)C(=O)[C@H](Cc2ccccc2)OC(=O)[C@H](C)[C@@H](C)NC(=O)[C@@H]([C@@H](C)O)NC(=O)[C@@H](CC(C)C)N(C)C(=O)[C@@H]2CSC1=N2
IC50 (PROC; enzyme activity; inhibitor): 62000 nM

CC1CN(Cc2ccc(-c3ccc(C(=O)NCC4CCCO4)cn3)cc2)CC(C)O1 (stereo not shown)
IC50 (PFF0160c E182D; enzyme activity; inhibitor; absorbance): 3280 nM

Cc1noc2nc(C(F)(F)F)nc(Nc3ccc(C(F)(F)F)cc3)c12
IC50 (PFF0160c; enzyme activity; inhibitor; absorbance): 610 nM

CCc1nc2nc(C)cc(Nc3ccc4c(c3)OCCO4)n2n1
IC50 (PFF0160c E182D; enzyme activity; inhibitor; absorbance): > 10000 nM

Cc1c(C(=O)NC(C)c2nc[nH]n2)[nH]c(Cl)c1Cc1ccc(C(F)(F)F)nc1 (stereo not shown)
IC50 (PFF0160c; enzyme activity; inhibitor; absorbance): > 100000 nM

Cc1nc(Nc2ccc(S(F)(F)(F)(F)F)cc2)c2c(C)noc2n1
IC50 (PFF0160c; enzyme activity; inhibitor; absorbance): 36 nM

Cc1c(C2(c3cccc(C(F)(F)F)c3)CC2)c[nH]c1C(=O)NC(C)c1nc[nH]n1 (stereo not shown)
IC50 (PFF0160c; enzyme activity; inhibitor; absorbance): 30000 nM

O=C(CCCC(=O)N1CCN(C(=O)c2cc(Cc3n[nH]c(=O)c4ccccc34)ccc2F)CC1)NCCNC(=O)C1CC2C=CC1C2 (stereo not shown)
IC50 (Poly [ADP-ribose] polymerase 1 (PARP1, Homo sapiens, UniProt P09874); enzyme activity; inhibitor): 10.1 nM

O=C(Nc1ccccc1)OCC(CN1CCCCC1)OC(=O)Nc1ccccc1 (stereo not shown)
IC50 (Kappa-type opioid receptor (OPRK1, Homo sapiens, UniProt P41145); ligand displacement; radioligand): 1420 nM

Cc1nc(NC2CCc3cc(Br)ccc3C2)c2c(C)noc2n1 (stereo not shown)
IC50 (PFF0160c; enzyme activity; inhibitor; absorbance): 530 nM

CCc1nc2nc(C)cc(Nc3ccc(F)c(Cl)c3)n2n1
IC50 (PFF0160c E182D; enzyme activity; inhibitor; absorbance): > 10000 nM

CCOC(=O)c1ccc(OC(=O)CCCCCN=C(N)N)cc1
IC50 (PROC; enzyme activity; inhibitor): 1400 nM

CN(C)S(=O)(=O)c1ccc(Sc2ccccc2)c(C(=O)N2CCCC(C(N)=O)C2)c1 (stereo not shown)
IC50 (PFF0160c E182D; enzyme activity; inhibitor; absorbance): 2560 nM

Cc1c(Cc2ccc(C(F)(F)F)cc2F)c[nH]c1C(=O)NC(C)c1nc[nH]n1 (stereo not shown)
IC50 (PFF0160c; enzyme activity; inhibitor; absorbance): 350 nM

Cn1cc(-c2ccc(-n3ccc(OCc4ccc(Cl)cn4)cc3=O)cn2)cn1
IC50 (PFF0160c E182D; enzyme activity; inhibitor; absorbance): 7020 nM

Cc1noc2nc(C(F)(F)F)nc(Nc3ccc(S(F)(F)(F)(F)F)cc3)c12
IC50 (PFF0160c; enzyme activity; inhibitor; absorbance): 250 nM

COc1ccc(-n2ccnc2SCC(=O)Nc2cc(C)ccc2C)c(OC)c1
IC50 (PFF0160c; enzyme activity; inhibitor; absorbance): 324 nM

Cc1c(C2(c3ccc(C(F)(F)F)cc3F)CC2)c[nH]c1C(=O)NC(C)c1nc[nH]n1 (stereo not shown)
IC50 (PFF0160c; enzyme activity; inhibitor; absorbance): > 100000 nM

Cc1cc(Nc2ccc3c(c2)CCC3)n2ncnc2n1
IC50 (PFF0160c E182D; enzyme activity; inhibitor; absorbance): > 10000 nM

Cc1nc(Nc2ccc(C)c(Cl)c2)c2c(C)noc2n1
IC50 (PFF0160c; enzyme activity; inhibitor; absorbance): 130 nM

CCCCCNC(=N)N/N=C/c1c[nH]c2ccc(OC)cc12
IC50 (5-hydroxytryptamine receptor 2A (HTR2A, Homo sapiens, UniProt P28223); calcium signal; antagonist; fluorescence): 1500 nM

Cc1c(Cc2ccc(C(F)(F)F)nc2)c[nH]c1C(=O)N[C@@H](C)C(N)=O
IC50 (PFF0160c; enzyme activity; inhibitor; absorbance): > 100000 nM

Cc1noc2nc(C(F)(F)F)nc(NC3Cc4cc(F)c(F)cc4C3)c12
IC50 (PFF0160c; enzyme activity; inhibitor; absorbance): 110 nM

CCNC(=O)c1ccc(-n2nc(C)cc2-c2ccccc2)cc1
IC50 (PFF0160c; enzyme activity; inhibitor; absorbance): 740 nM

Cc1cc(C(C)NC(=O)c2[nH]cc(Cc3ccc(C(F)(F)F)nc3)c2C)n[nH]1 (stereo not shown)
IC50 (PFF0160c; enzyme activity; inhibitor; absorbance): 100 nM
